An excerpt weighted towards active compounds, which were near 4% of everything screened.
RAM inhibit = inhibitors of the yeast RAM network, primary screen, dse1pr::URA3 reporter, 5-FOA selection; AID 868, 2007; inhibition, % at 50 µM; 190,000 compounds, 1.8% hits; S. cerevisiae dse1pr::URA3 reporter, 5-FOA growth OD615, 2 d; analog-sensitive cbk1-as2 kinase mutant strain;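 active means inhibition above a set limit, 3 SD over mean compound inhibition, cut at about 8.4% in these data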;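 further: 0% = DMSO-only wells with no growth and 100% = 10 µM 1-NA-PP1 full growth; inhibition rescues growth on 5-FOA so higher OD means more RAM inhibition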
MDM2 E3 inh = MDM2-luciferase reporter signal enhancers, primary screen, MDM2 E3 ligase inhibitor project, cell-based, luminescence, 1536-well; 210,000 compounds, 0.11% hits; AID 1230, 2008; cell-based MDM2 ubiquitination luciferase reporter, 2 h; 0 = plate control, 100 = twice control, blank-subtracted; signal enhancement, % at 5 µM; E3 ubiquitin-protein ligase Mdm2 (Homo sapiens), Q00987;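 active means signal enhancement of 30% or more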;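 further: luminescence tracks abundance of the self-degrading MDM2-luciferase fusion protein; higher signal means inhibition of MDM2 E3 ligase activity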
Target sequence (Q00987 whole entry, looked up, the tested form may be a part): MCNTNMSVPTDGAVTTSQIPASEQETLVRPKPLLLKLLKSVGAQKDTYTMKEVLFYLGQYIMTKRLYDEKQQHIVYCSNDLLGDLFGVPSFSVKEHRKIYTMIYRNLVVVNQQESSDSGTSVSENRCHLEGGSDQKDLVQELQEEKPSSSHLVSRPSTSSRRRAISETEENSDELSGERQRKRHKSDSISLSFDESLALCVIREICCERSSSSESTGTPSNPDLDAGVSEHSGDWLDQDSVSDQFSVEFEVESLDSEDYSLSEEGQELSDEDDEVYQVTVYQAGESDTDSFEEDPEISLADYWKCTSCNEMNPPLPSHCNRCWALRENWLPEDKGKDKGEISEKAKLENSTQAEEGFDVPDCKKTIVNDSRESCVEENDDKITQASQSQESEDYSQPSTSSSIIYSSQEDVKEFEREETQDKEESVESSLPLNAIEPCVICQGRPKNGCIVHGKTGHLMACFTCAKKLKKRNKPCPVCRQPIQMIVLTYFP
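Assay system: stable mammalian line carrying autodegrading MDM2–luciferase fusion reporter; Input: 2000 cells in each well; Compound dosing: single-point 5 µM; Schedule: 2 h compound exposure at 37 °C; Signal: SteadyLite luciferase luminescence after 15 min room-temperature reagent incubation; Evaluation: % luminescence enhancement versus blank-corrected plate control mean; Benchmarks: plate controls and plate blanks.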
BB579 growth dn = growth inhibitors of yeast BB579 in restrictive medium, primary screen, yeast lifespan-shortening project, S. cerevisiae. OD615, 48 h. inhibition, % at 10 µM. 140,000 compounds, 0.51% hits;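 active means inhibition above a set limit, 3 SD over the mean compound inhibition, cut at about 44% in these data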
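Assay system – yeast BB579 (DeaD) · Dosing – single compound dose of 10 µM, 0.25% DMSO final · Detection – OD615 turbidity measurement · Buffer or medium – CSMM-D restrictive synthetic medium containing dextrose (glucose) · Benchmarks – positive control amphotericin B 10 µg/mL · Incubation – 48 h exposure, 30 °C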
Measles CPE = compounds protecting cells from measles virus cytopathic effect, primary screen, measles RdRp inhibitor project, single point, MLSMR library, absorbance | Measles virus-infected cells, CPE protection | protection (pct of control), % at 4 µM | 140,000 compounds, 1.5% hits; in the data active means protection mostly above about 24%, no sharp cut-off; inactive means mostly below about 26%
INS promoter inh = inhibitors of insulin promoter-driven GFP, primary screen, imaging, TRM-6 cells, eGFP reporter, cell count; reporter expression induced with tamoxifen; inhibition, % at 2 µM; 130,000 compounds, 0.9% hits;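 active means inhibition above the mean plus 3 SD, with well images judged a real hit on visual review, cut at about 60% in these data, passing the limit was not always enough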
Yeast life ext = compounds extending yeast replicative lifespan, primary screen, S. cerevisiae, OD615. S. cerevisiae growth with nicotinamide; deaD strain in restrictive glucose medium. inhibition of the nicotinamide effect, % at 10 µM. 130,000 compounds, 0.68% hits. AID 775, 2007;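 active means inhibition above a set limit, placed 3 SD over the median of all compounds, cut at about 26% in these data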;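 further: 0% = nicotinamide-treated wells and 100% = cells grown without nicotinamide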
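Test system – modified budding yeast, DeaD strain · Compound – single dose 10 µM compound, 0.25% DMSO · Times – culture preincubation 4 h, compound exposure 48 h, both 30 °C · Detection – optical density (absorbance) at 615 nm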
* = called active by the depositor; / = no result shown.

SMILES	RAM inhibit	MDM2 E3 inh	BB579 growth dn	Measles CPE	INS promoter inh	Yeast life ext
Cc1c(Cl)cccc1N=Cc1ccc([N+](=O)[O-])s1	-2	-16	57*	6	/	-30
COc1ccc(S(=O)CC(=O)Nc2ccc(Cl)cc2Cl)cc1 (stereo not given)	0	-9	/	/	15	/
Cc1cccc(-c2nnc3n2N=C(c2ccccc2)CS3)c1	1	0	-12	8	/	-14
Cc1cc(C)c2nc(N3CCCN(C(=O)c4cnccn4)CC3)c(C#N)cc2c1	0	-9	-11	18	-27	-2
Cc1ccc2nc(Cc3ccc(N)cc3)[nH]c2c1	1	-7	-23	8	48	2
CC(C)(C)N(Cc1ccccc1)C(=O)CSc1nnc(CNc2ccc(F)cc2)o1	8.6*	6	-28	31	18	-3
COC(=O)c1cc(NC(=S)Nc2cc(Cl)cc(Cl)c2)cc(C(=O)OC)c1	2	-10	-32	7	0	27*
O=C(COC(=O)c1ccccc1Br)NCc1ccccc1	-1	0	-2	8	-41	-5
CC(C)Cc1nc2ccccc2[nH]1	/	-5	/	/	/	/
Cc1ccc(Cn2nnnc2CN2CCC(O)(c3cccnc3)CC2)cc1	1	-8	/	/	79*	/
Cc1ccc(C(=O)NCC(=O)OCC(=O)/C=C2\N(C)c3ccccc3C2(C)C)cc1C	2	3	-28	5	7	0
O=C(c1ccc(F)cc1F)N1CCN(c2n[nH]c(=O)[nH]c2=O)CC1	0	0	/	/	14	/
C=CCn1c2ccccc2n2nc(C)c(=O)nc12	0	4	-32	38*	81*	/
O=Cc1sc(N2CCOCC2)nc1-c1ccccc1	1	-4	/	/	18	/
COc1cc2[nH]c(=S)nc(NCCC(C)C)c2cc1OC	1	3	/	/	83*	/
O=C(NC(Cc1ccccc1)C(=O)O)/C(=C/c1ccc(F)cc1)NC(=O)c1ccccc1 (stereo not given)	2	-21	-28	12	/	-1
N#CC(C(=O)NC1CCCCC1)=C1CCCCCC1	1	-22	-40	34*	25	8
Cc1nn(C2CCS(=O)(=O)C2)c(Cl)c1/C=C/C(=O)OCC(=O)Nc1ccccc1[N+](=O)[O-] (stereo not given)	4	9	/	/	/	/
COc1ccc(S(=O)(=O)N2CCOCC2)cc1NC(=O)CSc1n[nH]c(C(C)C)n1	3	-3	/	/	-56	/
CN1CCCN(S(=O)(=O)c2ccc(Cl)c(Cl)c2)CC1	2	-12	/	/	22	/
CCOc1cc(C(c2c(C)[nH][nH]c2=O)c2c(C)[nH][nH]c2=O)ccc1OC(=O)c1cccc([N+](=O)[O-])c1	1	3	-35	37*	30	-16
COC(=O)CC1=C(C(=O)OC)[C@@H](c2ccccc2[N+](=O)[O-])C(C#N)=C(N)O1	/	-15	/	/	/	/
O=C1C2CCCN2C(c2ccc(F)cc2)N1c1nccs1 (stereo not given)	0	-14	25	33*	/	-5
CCC(=O)N/N=C/c1ccc(OS(=O)(=O)c2ccccc2)cc1	0	-1	-2	18*	-14	-8
Cc1ccccc1C(=O)Nc1cc(S(=O)(=O)N2CCCCC2)ccc1N1CCN(C)CC1	1	4	2	33*	17	4
O=C1/C(=C/c2ccc(Cl)cc2)NC(=S)N1Cc1cccnc1	2	-13	/	/	/	/
COc1ccc(-n2nnnc2-c2cccc(OC)c2)cc1	0	3	-19	6	-50	-7
CC(C)C1OC(c2cccc(NC(=O)c3cccs3)c2)OCC1(C)C (stereo not given)	9.3*	-10	/	/	-7	/
CCOc1cc(C2CC(=O)c3c(ccc4ccccc34)N2)ccc1O (stereo not given)	1	-12	-21	4	/	-15
